Assay results as given in ChEMBL document CHEMBL4152203, “Antiproliferative hydrogen sulfide releasing evodiamine derivatives and their apoptosis inducing properties” (Eur J Med Chem, 2018).
Active and inactive are the calls of the source. The calls are words filed in the database; no cut-off is given here.

Key:
Bel-7402 = assay: Antiproliferative activity against human Bel7402 cells after 72 hrs by MTT assay; type: functional, cell-based; details: Bel-7402, 72 h
Method in brief: (§1)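 Cells seeded and pre-incubated 24 h at 37 °C, 5% CO2, then exposed to compounds for 72 h. MTT (5 mg/mL stock) added for 4 h, formazan dissolved in DMSO for 10 min at room temperature, absorbance read at 570 nm. 0.1% DMSO as negative and 5-FU as positive reference. IC50 derived from inhibition ratios; mean ± SD of three independent experiments.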

Caco-2 = assay: Antiproliferative activity against human Caco2 cells after 72 hrs by MTT assay; type: functional, cell-based; details: Caco-2, 72 h; method in brief: as §1
HL-60 [1] = assay: Cell cycle arrest in human HL60 cells assessed as accumulation at G1 phase at 0.3 uM after 48 hrs by propidium iodide/RNase A staining-based flow cytometric analysis (reference value: 65.75%); type: functional
HL-60 [2] = assay: Cell cycle arrest in human HL60 cells assessed as accumulation at S phase at 0.3 uM after 48 hrs by propidium iodide/RNase A staining-based flow cytometric analysis (reference value: 24.06%); type: functional
HL-60 [3] = assay: Cell cycle arrest in human HL60 cells assessed as accumulation at G2/M phase at 0.3 uM after 48 hrs by propidium iodide/RNase A staining-based flow cytometric analysis (reference value: 10.19%); type: functional
HL-60 [4] = assay: Cell cycle arrest in human HL60 cells assessed as accumulation at G2/M phase at 0.6 uM after 48 hrs by propidium iodide/RNase A staining-based flow cytometric analysis (reference value: 10.19%); type: functional
HL-60 [5] = assay: Cell cycle arrest in human HL60 cells assessed as accumulation at G1 phase at 1.2 uM after 48 hrs by propidium iodide/RNase A staining-based flow cytometric analysis (reference value: 65.75%); type: functional
HL-60 [6] = assay: Cell cycle arrest in human HL60 cells assessed as accumulation at S phase at 1.2 uM after 48 hrs by propidium iodide/RNase A staining-based flow cytometric analysis (reference value: 24.06%); type: functional
HL-60 [7] = assay: Cell cycle arrest in human HL60 cells assessed as accumulation at G2/M phase at 1.2 uM after 48 hrs by propidium iodide/RNase A staining-based flow cytometric analysis (reference value: 10.19%); type: functional
HL-60 [8] = assay: Induction of apoptosis in human HL60 cells assessed as viable cells at 0.3 uM after 48 hrs by Annexin V-FITC/propidium iodide staining-based flow cytometric analysis (reference value: 95.56%); type: functional; details: HL-60, 48 h, read-out: Activity
HL-60 [9] = assay: Induction of apoptosis in human HL60 cells assessed as early apoptotic cells at 0.3 uM after 48 hrs by Annexin V-FITC/propidium iodide staining-based flow cytometric analysis (reference value: 2.31%); type: functional
HL-60 [10] = assay: Induction of apoptosis in human HL60 cells assessed as early apoptotic cells at 0.3 uM after 48 hrs by Annexin V-FITC/propidium iodide staining-based flow cytometric analysis (reference value: 1.11%); type: functional
HL-60 [11] = assay: Induction of apoptosis in human HL60 cells assessed as necrotic cells at 0.3 uM after 48 hrs by Annexin V-FITC/propidium iodide staining-based flow cytometric analysis (reference value: 0.02%); type: functional
HL-60 [12] = assay: Induction of apoptosis in human HL60 cells assessed as viable cells at 0.6 uM after 48 hrs by Annexin V-FITC/propidium iodide staining-based flow cytometric analysis (reference value: 95.56%); type: functional; details: HL-60, 48 h, read-out: Activity
HL-60 [13] = assay: Induction of apoptosis in human HL60 cells assessed as early apoptotic cells at 0.6 uM after 48 hrs by Annexin V-FITC/propidium iodide staining-based flow cytometric analysis (reference value: 2.31%); type: functional
HL-60 [14] = assay: Induction of apoptosis in human HL60 cells assessed as early apoptotic cells at 0.6 uM after 48 hrs by Annexin V-FITC/propidium iodide staining-based flow cytometric analysis (reference value: 1.11%); type: functional
HL-60 [15] = assay: Induction of apoptosis in human HL60 cells assessed as necrotic cells at 0.6 uM after 48 hrs by Annexin V-FITC/propidium iodide staining-based flow cytometric analysis (reference value: 0.02%); type: functional
HL-60 [16] = assay: Induction of apoptosis in human HL60 cells assessed as viable cells at 1.2 uM after 48 hrs by Annexin V-FITC/propidium iodide staining-based flow cytometric analysis (reference value: 95.56%); type: functional; details: HL-60, 48 h, read-out: Activity
HL-60 [17] = assay: Induction of apoptosis in human HL60 cells assessed as necrotic cells at 1.2 uM after 48 hrs by Annexin V-FITC/propidium iodide staining-based flow cytometric analysis (reference value: 0.02%); type: functional
HL-60 [18] = assay: Induction of mitochondrial membrane potential loss in human HL60 cells assessed as cell population with mitochondrial membrane potential collapse at 0.3 uM after 48 hrs by JC1 staining-based flow cytometry analysis (reference value: 7.65%); type: functional
HL-60 [19] = assay: Induction of mitochondrial membrane potential loss in human HL60 cells assessed as cell population with intact mitochondrial membrane potential at 0.6 uM after 48 hrs by JC1 staining-based flow cytometry analysis (reference value: 92.35%); type: functional
HL-60 [20] = assay: Induction of apoptosis in human HL60 cells assessed as morphological changes by measuring chromatin condensation at 0.3 to 1.2 uM after 48 hrs by Hoechst 33258 staining-based fluorescence microscopic analysis; type: functional, cell-based
Method in brief: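 HL-60 pre-incubated 24 h, then treated 48 h with 0, 0.3, 0.6 or 1.2 μM compound or vehicle. Cells were harvested, washed twice in PBS, stained with Hoechst 33258 (2 mg/mL in PBS) for 15 min at room temperature in darkness, washed, mounted and examined by fluorescence microscopy with a DAPI filter.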

HL-60 [21] = assay: Induction of apoptosis in human HL60 cells assessed as increase in Bax level at 0.3 to 1.2 uM after 48 hrs by Western blot analysis; type: functional, cell-based
Method in brief: (§2)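 HL-60 treated in triplicate with 0.3, 0.6 or 1.2 μM compound; exposure is 72 h in the methods and 48 h in the legend. Lysates were run on 10% SDS-PAGE, transferred to nitrocellulose, blocked in 5% milk, and probed overnight at 4 °C with monoclonal antibodies (Bcl-2, Bax, cytochrome c, caspase-9/-3, p53, cyclin B1, cdc2). ECL detection; densitometry relative to GAPDH.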

HL-60 [22] = assay: Induction of apoptosis in human HL60 cells assessed as upregulation of caspase3 level at 0.3 to 1.2 uM after 48 hrs by Western blot analysis; type: functional, cell-based; method in brief: as §2
HL-60 [23] = assay: Induction of apoptosis in human HL60 cells assessed as increase in cytosolic cytochrome c level at 0.3 to 1.2 uM after 48 hrs by Western blot analysis; type: functional, cell-based; method in brief: as §2
HL-60 [24] = assay: Induction of mitochondrial membrane potential loss in human HL60 cells assessed as cell population with mitochondrial membrane potential collapse at 1.2 uM after 48 hrs by JC1 staining-based flow cytometry analysis (reference value: 7.65%); type: functional
HL-60 [25] = assay: Induction of mitochondrial membrane potential loss in human HL60 cells assessed as cell population with intact mitochondrial membrane potential at 1.2 uM after 48 hrs by JC1 staining-based flow cytometry analysis (reference value: 92.35%); type: functional
HL-60 [26] = assay: Induction of apoptosis in human HL60 cells assessed as increase in p53 protein level at 0.3 to 1.2 uM after 48 hrs by Western blot analysis; type: functional, cell-based; method in brief: as §2

## CN1c2ccccc2C(=O)N2CCc3c(n(CCCCC(=O)OCCCCOc4ccc(-c5cc(=S)ss5)cc4)c4ccccc34)C21 (stereo not drawn)
Bel-7402
  IC50: 48.9 µM
Caco-2
  IC50: 2.02 µM
HL-60 [1]
  Activity: 47.1%
HL-60 [2]
  Activity: 41.49%
HL-60 [3]
  Activity: 11.41%
HL-60 [4]
  Activity: 16.63%
HL-60 [5]
  Activity: 35.32%
HL-60 [6]
  Activity: 42.66%
HL-60 [7]
  Activity: 22.02%
HL-60 [8]
  viability at 0.3 µM: 88.7%
HL-60 [9]
  Activity: 6.74%
HL-60 [10]
  Activity: 4.53%
HL-60 [11]
  Activity: 0.06%
HL-60 [12]
  viability at 0.6 µM: 64.5%
HL-60 [13]
  Activity: 19.5%
HL-60 [14]
  Activity: 15.56%
HL-60 [15]
  Activity: 0.48%
HL-60 [16]
  viability at 1.2 µM: 39.2%
HL-60 [17]
  Activity: 0.11%
HL-60 [18]
  Activity: 13.33%
HL-60 [19]
  Activity: 78.68%
HL-60 [20]
  Activity: Active
HL-60 [21]
  Activity: Active
HL-60 [22]
  Activity: Active
HL-60 [23]
  Activity: Active
HL-60 [24]
  Activity: 35.01%
HL-60 [25]
  Activity: 64.99%
HL-60 [26]
  Activity: Active
